According to ChEMBL document CHEMBL4396873, “Discovery of Potent, Selective, and Short-Acting Peptidic V2 Receptor Agonists” (J Med Chem, 2019):
Activity calls are given as the source filed them. No cut-off for these calls is given here. Numbered stars: 1 amine (or outer) side, 2 acyl side, 3 side chain; on linkers, the order of the positions; unused ones are H or OH. Bridge positions count the residues as written; N and C are the ends. Square brackets hold non-standard residues; d marks the D form. Peptide text beside a SMILES is read from it. * marks the point of attachment. Phe(4-Cl) = N[C@@H](Cc1ccc(Cl)cc1)C(=O)O; 2Thi = N[C@@H](Cc1cccs1)C(=O)O; Agmatine = N=C(N)NCCCCN*; X1 = O=C(CCC[*:2])[*:1]; NH(CH2)4NH2 = NCCCCN*; NEt2 = CCN(CC)*

Experiments:
Rattus norvegicus [1] = experiment: Antidiuretic activity in hydrated-euvolemic Sprague-Dawley rat assessed as suppression of urine output at MED administered as iv infusion for 180 mins measured during compound dosing relative to control; assay type: functional
Rattus norvegicus [2] = experiment: Antidiuretic activity in hydrated-euvolemic Sprague-Dawley rat assessed as effective plasma concentration causing half-maximal suppression of urine output administered as iv infusion for 180 mins measured during compound dosing; assay type: functional, organism-based; conditions: 3 h
Vasopressin V1a receptor = Vasopressin V1a receptor (Homo sapiens, UniProt P37288); experiment: Agonist activity at recombinant human V1a receptor expressed in HEK293 cells up to 1000 nM measured after 5 hrs by luciferase reporter gene assay; assay type: cell-based; conditions: hek293, 5 h
Chain of Vasopressin V1a receptor (P37288 whole entry, the tested form may be a part): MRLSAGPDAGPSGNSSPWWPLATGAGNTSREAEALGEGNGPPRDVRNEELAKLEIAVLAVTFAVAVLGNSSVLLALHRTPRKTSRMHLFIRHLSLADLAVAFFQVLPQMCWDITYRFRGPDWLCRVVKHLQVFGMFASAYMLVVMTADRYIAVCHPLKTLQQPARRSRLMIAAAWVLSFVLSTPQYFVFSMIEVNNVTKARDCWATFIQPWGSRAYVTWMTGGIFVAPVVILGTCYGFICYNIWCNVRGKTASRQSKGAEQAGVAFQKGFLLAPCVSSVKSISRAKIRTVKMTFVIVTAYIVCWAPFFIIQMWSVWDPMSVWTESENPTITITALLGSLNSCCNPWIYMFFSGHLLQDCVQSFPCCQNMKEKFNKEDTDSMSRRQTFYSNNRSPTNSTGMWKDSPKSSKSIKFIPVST

Rattus norvegicus [3] = experiment: Antidiuretic activity in hydrated-euvolemic Sprague-Dawley rat assessed as suppression of urine output at 30 to 100 pM administered as iv infusion for 180 mins measured after 1 hr; assay type: functional, organism-based
[4] = Elimination half life in Sprague-Dawley rat at 0.1 mg/kg, iv administered as cassette dose by LC-MS/MS analysis; assay type: ADME, organism-based; conditions: in vivo, read-out: beta t1/2
Rattus norvegicus [5] = experiment: Antidiuretic activity in hydrated-euvolemic Sprague-Dawley rat assessed as suppression of urine output by measuring cumulative urine weight administered as iv infusion for 180 mins measured during compound dosing; assay type: functional
[6] = Half life in iv dosed Sprague-Dawley rat by LC-MS/MS analysis; assay type: ADME, organism-based; conditions: in vivo
[7] = Non-renal clearance in nephrectomized Sprague-Dawley rat at 0.1 mg/kg, iv administered as cassette dose by LC-MS/MS analysis; assay type: ADME, organism-based; conditions: in vivo
[8] = Clearance in Sprague-Dawley rat at 0.1 mg/kg, iv administered as cassette dose by LC-MS/MS analysis; assay type: ADME, organism-based; conditions: in vivo
Rattus norvegicus [9] = experiment: Antidiuretic activity in hydrated-euvolemic Sprague-Dawley rat assessed as suppression of urine output by measuring cumulative urine weight at 30 to 100 pM administered as iv infusion for 180 mins measured up to 300 mins; assay type: functional
[10] = target: T1, Oxytocin receptor (Homo sapiens) (UniProt P30559); experiment: Agonist activity at human OTR stably expressed in CHOK1 cells up to 10000 nM by NFAT-luciferase reporter gene assay; assay type: cell-based
T1 sequence (whole entry): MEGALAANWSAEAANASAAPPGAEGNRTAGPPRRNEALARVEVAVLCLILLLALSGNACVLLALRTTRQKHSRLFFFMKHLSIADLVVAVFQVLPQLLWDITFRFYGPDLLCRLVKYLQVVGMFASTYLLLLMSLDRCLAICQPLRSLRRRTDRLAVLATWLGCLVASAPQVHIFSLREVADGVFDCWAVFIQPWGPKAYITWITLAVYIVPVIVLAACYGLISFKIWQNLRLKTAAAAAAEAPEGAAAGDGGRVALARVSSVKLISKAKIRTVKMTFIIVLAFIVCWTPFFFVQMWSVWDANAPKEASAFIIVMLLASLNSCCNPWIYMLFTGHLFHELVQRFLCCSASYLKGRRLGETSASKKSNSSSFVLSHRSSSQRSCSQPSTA

Vasopressin V2 receptor [11] = target: Vasopressin V2 receptor (Rattus norvegicus, UniProt Q00788); experiment: Agonist activity at recombinant rat V2 receptor expressed in HEK293 cells measured after 5 hrs by cAMP response element driven luciferase reporter gene assay; assay type: functional, cell-based
Chain of Vasopressin V2 receptor (Rattus norvegicus, UniProt Q00788) (Q00788 whole entry, the tested form may be a part): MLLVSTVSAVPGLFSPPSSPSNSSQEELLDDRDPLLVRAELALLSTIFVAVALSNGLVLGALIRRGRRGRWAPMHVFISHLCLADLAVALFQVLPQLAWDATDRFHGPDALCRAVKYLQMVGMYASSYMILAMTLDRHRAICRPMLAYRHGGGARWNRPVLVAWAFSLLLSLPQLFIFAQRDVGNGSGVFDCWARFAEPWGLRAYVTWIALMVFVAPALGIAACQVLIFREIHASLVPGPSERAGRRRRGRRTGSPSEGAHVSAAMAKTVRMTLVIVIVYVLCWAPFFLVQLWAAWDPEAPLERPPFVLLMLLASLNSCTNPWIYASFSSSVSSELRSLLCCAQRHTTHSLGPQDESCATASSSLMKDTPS

Rattus norvegicus [12] = experiment: Antidiuretic activity in hydrated-euvolemic Sprague-Dawley rat assessed as suppression of urine output administered as iv infusion for 180 mins measured during compound dosing; assay type: functional, organism-based
[13] = target: Vasopressin V2 receptor (Rattus norvegicus) (UniProt Q00788); experiment: Agonist activity at recombinant rat V2 receptor expressed in HEK293 cells measured after 5 hrs by cAMP response element driven luciferase reporter gene assay relative to control; assay type: functional, cell-based
Chain of Vasopressin V2 receptor (Rattus norvegicus) (Q00788 whole entry): as the sequence (Q00788 whole entry, the tested form may be a part) above

[14] = Protein binding in rat plasma at 200 to 1000 ng/ml measured after 15 mins by UC-LC/MS/MS analysis; assay type: ADME, cell-free; conditions: read-out: PPB (converted)
Method in brief: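 Peptide spiked into rat plasma to final 200-1000 ng/mL, incubated 15 min at 37 °C, ultracentrifuged at 773,000 xg for 30 min at 37 °C; middle-layer sample quantified by LC/MS/MS; binding (%) = (Ci − Cm)/Ci × 100; quadruplicate.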

Rattus norvegicus [15] = experiment: Antidiuretic activity in hydrated-euvolemic Sprague-Dawley rat assessed as suppression of urine output at 30 to 100 pM administered as iv infusion for 180 mins measured within 1 hr; assay type: functional, organism-based
Rattus norvegicus [16] = experiment: Antidiuretic activity in hydrated-euvolemic Sprague-Dawley rat assessed as suppression of urine output at 30 pM administered as iv infusion for 180 mins measured immediately; assay type: functional, organism-based
[17] = Clearance in iv dosed over hydrated human; assay type: ADME, organism-based; conditions: in vivo
[18] = Clearance in severe renal impairment patent; assay type: ADME; conditions: human
[19] = target: Oxytocin receptor (Homo sapiens) (UniProt P30559); experiment: Agonist activity at recombinant human oxytocin receptor expressed in HEK293 cells measured after 5 hrs by luciferase reporter gene assay relative to control; conditions: read-out: Efficacy
[20] = target: Oxytocin receptor (Homo sapiens) (UniProt P30559); experiment: Agonist activity at recombinant human oxytocin receptor expressed in HEK293 cells measured after 5 hrs by luciferase reporter gene assay
Vasopressin V2 receptor [21] = target: Vasopressin V2 receptor (Homo sapiens, UniProt P30518); experiment: Agonist activity at recombinant human V2 receptor expressed in HEK293 cells measured after 5 hrs by cAMP response element driven luciferase reporter gene assay; assay type: functional, cell-based
Chain of Vasopressin V2 receptor (Homo sapiens, UniProt P30518) (P30518 whole entry, the tested form may be a part): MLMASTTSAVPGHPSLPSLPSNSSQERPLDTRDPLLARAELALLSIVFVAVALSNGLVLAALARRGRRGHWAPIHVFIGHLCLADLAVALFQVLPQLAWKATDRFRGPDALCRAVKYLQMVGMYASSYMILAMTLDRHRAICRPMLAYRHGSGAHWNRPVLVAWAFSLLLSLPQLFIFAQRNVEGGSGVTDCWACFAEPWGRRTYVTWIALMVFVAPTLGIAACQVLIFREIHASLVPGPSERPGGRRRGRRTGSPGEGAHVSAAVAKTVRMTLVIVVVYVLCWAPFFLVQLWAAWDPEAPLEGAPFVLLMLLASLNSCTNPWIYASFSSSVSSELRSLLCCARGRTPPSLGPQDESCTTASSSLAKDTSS

Rattus norvegicus [22] = experiment: Antidiuretic activity in hydrated-euvolemic Sprague-Dawley rat assessed as suppression of urine output at 30 pM administered as iv infusion for 180 mins measured after 5 hrs; assay type: functional, organism-based
Rattus norvegicus [23] = experiment: Antidiuretic activity in hydrated-euvolemic Sprague-Dawley rat assessed as suppression of urine output by measuring cumulative urine weight at 30 pM administered as iv infusion for 180 mins measured up to 300 mins; assay type: functional
Rattus norvegicus [24] = experiment: Antidiuretic activity in iv dosed rat assessed as suppression of urine output relative to control; assay type: functional

EC50 (Rattus norvegicus [2]) [nM] | Activity (Vasopressin V1a receptor) | half-life [4] [min] | half-life [6] [min] | CL [7] [%] | clearance [8] [mL/min/kg] | Activity [10] | EC50 (Vasopressin V2 receptor [11]) [nM] | Efficacy [13] [%] | fraction unbound at […] [14] | Compound | Activity (Rattus norvegicus [1]) [%] | Activity (Rattus norvegicus [5]) [g] | Activity (Rattus norvegicus [9]) [g] | Activity (Rattus norvegicus [12]) | also measured
0.00043 | Not Active | 6.4 | 12 | 60 | 42 | inactive | 0.05 | 91 | 0.08 | CCN(CC)C(=O)[C@@H](CCCNC(=N)N)NC(=O)[C@@H]1CCCN1C(=O)[C@@H]1CSCCCC(=O)N[C@@H](Cc2ccc(Cl)cc2)C(=O)N[C@@H](Cc2cccs2)C(=O)N[C@@H](C(C)C)C(=O)N[C@@H](CC(N)=O)C(=O)N1 ([Phe(4-Cl)][2Thi]VNCP[dR]-NEt2; linker N-5 via X1) | 80 | 5 | 1 | Dose-dependent effect | Activity (Rattus norvegicus [3]): inactive
0.00064 | Not Active | 16 | 20 | 57 | 14 | inactive | 0.02 | 99 | 0.15 | CC(C)[C@@H]1NC(=O)[C@H](Cc2cccs2)NC(=O)[C@H](Cc2ccc(Cl)cc2)NC(=O)CCCSC[C@@H](C(=O)N2CCC[C@H]2C(=O)NCCCCNC(=N)N)NC(=O)[C@H](CC(N)=O)NC1=O ([Phe(4-Cl)][2Thi]VNCP-Agmatine; linker N-5 via X1) | 80 | 5 | 1.3 | Dose-dependent effect | Activity (Rattus norvegicus [15]): inactive; Activity (Rattus norvegicus [16]): inactive
– | – | – | – | 11 | – | – | 0.03 | – | 0.59 | NC(=O)CC[C@@H]1NC(=O)[C@H](Cc2ccccc2)NC(=O)[C@H](Cc2ccc(O)cc2)NC(=O)CCSSC[C@@H](C(=O)N2CCC[C@H]2C(=O)N[C@H](CCCN=C(N)N)C(=O)NCC(N)=O)NC(=O)[C@H](CC(N)=O)NC1=O [DESMOPRESSIN] | – | – | – | – | clearance [17]: 1.7 mL/min/kg; clearance [18]: 0.69 mL/min/kg
– | Not Active | – | – | 18 | 7.2 | – | – | – | 0.58 | CC(C)[C@@H]1NC(=O)[C@H](Cc2cccs2)NC(=O)[C@H](Cc2ccc(O)cc2)NC(=O)CCCSC[C@@H](C(=O)N2CCC[C@H]2C(=O)NCCCCN)NC(=O)[C@H](CC(N)=O)NC1=O (Y[2Thi]VNCP-{NH(CH2)4NH2}; linker N-5 via X1) | – | – | – | – | Emax [19]: 28%; EC50 [20]: 650 nM; EC50 (Vasopressin V2 receptor [21]): 0.19 nM
0.00032 | – | – | – | – | – | – | – | 100 | – | N=C(N)NCCC[C@@H](NC(=O)[C@@H]1CCCN1C(=O)[C@@H]1CSSCCC(=O)N[C@@H](Cc2ccc(O)cc2)C(=O)N[C@@H](Cc2ccccc2)C(=O)N[C@@H](CCC(N)=O)C(=O)N[C@@H](CC(N)=O)C(=O)N1)C(=O)NCC(N)=O [DESMOPRESSIN] | 80 | 5.2 | – | – | Activity (Rattus norvegicus [22]): Active; Activity (Rattus norvegicus [23]): 0.99 g; Activity (Rattus norvegicus [24]): 48%
